Source: publication PMC10245299 (Bioorganic & medicinal chemistry letters, 2022)
Where two headings read alike, the source gives them in different places.

How the values were obtained:
[1] = by 24 hours in plasma; cited from earlier work
[2] = tested on: K562 cells; settings: read-out: Toxicity IC50, control compounds; cited from earlier work
[3] = Stability in 5 mg/mL K562 extract in lysis buffer; assay type: in vitro ADME; settings: n=2
[4] = Stability in 50% plasma in phosphate buffered saline; assay type: in vitro ADME
[5] = tested on: K562 cells; assay: Direct toxicity against K562 cells; assay type: cell-based; settings: Homo sapiens, K562, 72 h, read-out: Toxicity IC50
How it was run: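 Test compounds were applied directly to K562 cells, without T cells, to measure direct toxicity. n=3.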

| Compound | IC50 [2] [µM] | IC50 [5] [µM] | other results |
| --- | --- | --- | --- |
| C/C(=C\CCP(=O)(OCOC(=O)C(C)(C)C)OCOC(=O)C(C)(C)C)CO [Compound 5] | > 100 | – | percent metabolized in plasma [1]: 95%; K562 extract (4 h, percent remaining) [3]: totally disappeared |
| CCOC(=O)CNP(=O)(CC/C=C(\C)CO)Oc1ccccc1 (centres unmarked) [Compound 6] | > 100 | – | – |
| C/C(=C\CCP(=O)(OCC(=O)OC(C)(C)C)Oc1ccccc1)CO (centres unmarked) [Compound 7] | > 100 | – | – |
| CCOC(=O)[C@H](C)NP(=O)(CCC=C(C)C)N[C@@H](C)C(=O)OCC [Compound 12] | – | – | remaining at 24 h [4]: ≥ 70% |
| CCOC(=O)CNP(=O)(CC/C=C(\C)CO)NCC(=O)OCC [Compound 16] | – | 10 to 100 | – |
| COC(=O)[C@@H](NP(=O)(CC/C=C(\C)CO)N[C@H](C(=O)OC)C(C)C)C(C)C [Compound 17] | – | 10 to 100 | – |
